# Measured values taken from ChEMBL document CHEMBL4145661, “H2O2/Peroxynitrite-Activated Hydroxamic Acid HDAC Inhibitor Prodrugs Show Antileukemic Activities against AML Cells” (ACS Med Chem Lett, 2018).
# Calls of active or inactive are those of the source. No cut-off for these calls is given here.
# Experiments:
# MV4-11 [1] = assay: Cytotoxicity against human MV4-11 cells assessed as reduction in cell viability at 0.05 to 0.5 uM cotreated with up to 500 nM of 4-CPA measured after 72 hrs by MTT assay; type: functional, cell-based
# PBMC = assay: Cytotoxicity against human PBMC assessed as reduction in cell viability after 72 hrs by MTT assay; type: functional, cell-based
# Method in brief: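 Peripheral blood mononuclear cells from two healthy donors, viability measured by MTT assay.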
# U-937 [2] = assay: Cytotoxicity against human U937 cells assessed as reduction in cell viability at 0.25 to 2.5 uM after 72 hrs by MTT assay; type: functional, cell-based
# MV4-11 [3] = assay: Potentiation of cytarabine-induced cytotoxicity against human MV4-11 cells assessed as increase in cleaved caspase 3 level at 2.5 uM after 24 hrs by Western blot analysis; type: functional, cell-based
# Method in brief: (§1)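 MV4-11 cells exposed 24 h to prodrug (2.5 or 0.5 μM) and/or cytarabine (0.5 μM). Cleaved caspase-3 and cleaved PARP-1 detected by Western blot.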
# [4] = molecular target: T1, Histone deacetylase (Homo sapiens) (UniProt Q13547+O15379+Q9UBN7+Q92769+Q9UQL6+Q8WUI4+Q9BY41+Q96DB2+P56524+Q9UKV0+Q969S8); assay: Inhibition of HDAC in human MV4-11 cells assessed as increase in acetylation of alpha-tubulin after 6 hrs by Western blot analysis; type: cell-based
# Method in brief: (§2)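 Western blot of MV4-11 cells after 6 h exposure at the indicated concentrations, probing acetyl-histone H4 and acetyl-α-tubulin. Densitometry normalized to GAPDH, fold change relative to SAHA treatment. Blot representative of three experiments.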
# [5] = molecular target: T1, Histone deacetylase (Homo sapiens); assay: Inhibition of HDAC in human PBMC assessed as increase in acetylation of histone H4 at 5 to 10 uM after 6 hrs by Western blot analysis; type: cell-based
# Method in brief: (§3)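 Peripheral blood mononuclear cells from one healthy donor, treated at 5 and 10 μM and compared against vehicle control. Acetyl-histone H4 and acetyl-α-tubulin assessed by Western blot.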
# U-937 [6] = assay: Cytotoxicity against human U937 cells assessed as reduction in cell viability after 72 hrs by MTT assay; settings: U-937, 72 h
# MV4-11 [7] = assay: Cytotoxicity against human MV4-11 cells assessed as reduction in cell viability at 2.5 uM pretreated with catalase for 2 hrs followed by compound addition measured after 72 hrs by MTT assay; type: functional, cell-based
# [8] = molecular target: T1, Histone deacetylase (Homo sapiens); assay: Inhibition of HDAC in human PBMC assessed as increase in acetylation of alpha-tubulin at 5 to 10 uM after 6 hrs by Western blot analysis; type: cell-based; method in brief: as §3
# [9] = Chemical stability of the compound in PBS at 100 uM at pH 7.4 after 72 hrs at 37 degC in presence of GSH by HPLC method; type: physicochemical; settings: buffer, pH 7.4, 72 h
# [10] = molecular target: T1, Histone deacetylase (Homo sapiens); assay: Inhibition of HDAC in human MV4-11 cells assessed as increase in acetylation of histone H4 after 6 hrs by Western blot analysis; type: cell-based; method in brief: as §2
# MV4-11 [11] = assay: Cytotoxicity against human MV4-11 cells assessed as reduction in cell viability at 2.5 uM pretreated with GSH for 2 hrs followed by compound addition measured after 72 hrs by MTT assay; type: functional, cell-based
# MV4-11 [12] = assay: Potentiation of cytarabine-induced cytotoxicity against human MV4-11 cells assessed as increase in cleaved PARP level at 2.5 uM after 24 hrs by Western blot analysis; type: functional, cell-based; method in brief: as §1
# [13] = molecular target: T1, Histone deacetylase (Homo sapiens); assay: Inhibition of HDAC in human U937 cells assessed as increase in acetylation of alpha-tubulin after 6 hrs by Western blot analysis; type: cell-based
# MV4-11 [14] = assay: Potentiation of cytarabine-induced cytotoxicity against human MV4-11 cells assessed as reduction in cell viability at 2.5 uM after 72 hrs by MTT assay; type: functional, cell-based
# Method in brief: (§4)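 MV4-11 cells given prodrug (2.5 or 0.5 μM) with cytarabine for 72 h. Viability by MTT; mean ± SD, n = 6.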
# MV4-11 [15] = assay: Cytotoxicity against human MV4-11 cells assessed as reduction in cell viability after 72 hrs by MTT assay; settings: MV4-11, 72 h
# MV4-11 [16] = assay: Cytotoxicity against human MV4-11 cells assessed as reduction in cell viability at 2.5 uM pretreated with SOD for 2 hrs followed by compound addition measured after 72 hrs by MTT assay; type: functional, cell-based
# [17] = molecular target: T1, Histone deacetylase (Homo sapiens); assay: Inhibition of HDAC in human U937 cells assessed as increase in acetylation of histone H4 after 6 hrs by Western blot analysis; type: cell-based
# MV4-11 [18] = assay: Cytotoxicity against human MV4-11 cells assessed as reduction in cell viability at 2.5 uM pretreated with GSHEE for 2 hrs followed by compound addition measured after 72 hrs by MTT assay; type: functional, cell-based
# MV4-11 [19] = assay: Cytotoxicity against human MV4-11 cells assessed as reduction in cell viability at 2.5 uM pretreated with LPS for 2 hrs followed by compound addition measured after 72 hrs by MTT assay; type: functional, cell-based
# MV4-11 [20] = assay: Cytotoxicity against human MV4-11 cells assessed as reduction in cell viability at 2.5 uM pretreated with BSO for 2 hrs followed by compound addition measured after 72 hrs by MTT assay; type: functional, cell-based
# MV4-11 [21] = assay: Cytotoxicity against human MV4-11 cells assessed as reduction in cell viability up to 10 uM after 72 hrs by MTT assay; type: functional, cell-based
# MV4-11 [22] = assay: Potentiation of cytarabine-induced cytotoxicity against human MV4-11 cells assessed as increase in cleaved PARP level at 0.5 uM after 24 hrs by Western blot analysis; type: functional, cell-based; method in brief: as §1
# MV4-11 [23] = assay: Potentiation of cytarabine-induced cytotoxicity against human MV4-11 cells assessed as increase in cleaved caspase 3 level at 0.5 uM after 24 hrs by Western blot analysis; type: functional, cell-based; method in brief: as §1
# MV4-11 [24] = assay: Potentiation of cytarabine-induced cytotoxicity against human MV4-11 cells assessed as reduction in cell viability at 0.5 uM after 72 hrs by MTT assay; type: functional, cell-based; method in brief: as §4
# [25] = molecular target: T1, Histone deacetylase (Homo sapiens); settings: at 1 µM
# MV4-11 [26] = assay: Cytotoxicity against human MV4-11 cells assessed as reduction in cell viability at 0.25 to 1 uM cotreated with 4-CPA measured after 72 hrs by MTT assay; type: functional, cell-based
smiles,measurement,setting,value
O=C(CCCCCCC(=O)Nc1ccccc1)NO,Activity,MV4-11 [1],inactive
same,Activity,PBMC,Active
COC(=O)CCCCCCOc1c(OC)cc(/C=C/C(=O)N2CCC=CC2=O)cc1OC,Activity,U-937 [2],inactive
O=C(CCCCCCC(=O)Nc1ccccc1)NOCc1ccc(B(O)O)cc1,Activity,MV4-11 [3],Active
same,inhibition,[4],Dose-dependent effect
same,inhibition,[5],inactive
same,IC50,U-937 [6],6.13 µM
same,Activity,MV4-11 [7],inactive
same,inhibition,[8],inactive
same,Stability,[9],Stable
same,inhibition,[10],Dose-dependent effect
same,Activity,MV4-11 [11],inactive
same,Activity,MV4-11 [12],Active
same,inhibition,[13],Dose-dependent effect
same,Activity,MV4-11 [14],Active
same,IC50,MV4-11 [15],3.07 µM
same,Activity,MV4-11 [16],Active
same,inhibition,[17],Dose-dependent effect
same,IC50,PBMC,> 10 µM
same,Activity,MV4-11 [18],inactive
same,Activity,MV4-11 [19],Active
same,Activity,MV4-11 [20],Active
O=C(CCCCCCC(=O)Nc1ccccc1)NCCc1ccc(B(O)O)cc1,Activity,MV4-11 [21],inactive
COc1cc(/C=C/C(=O)N2CCC=CC2=O)cc(OC)c1OCCCCCCC(=O)NOCc1ccc(B(O)O)cc1,inhibition,[4],Dose-dependent effect
same,inhibition,[5],inactive
same,IC50,U-937 [6],1.61 µM
same,inhibition,[8],inactive
same,inhibition,[10],Dose-dependent effect
same,Activity,MV4-11 [22],Active
same,inhibition,[13],Dose-dependent effect
same,IC50,MV4-11 [15],0.7 µM
same,inhibition,[17],Dose-dependent effect
same,IC50,PBMC,7.6 to 10 µM
same,Activity,MV4-11 [23],Active
same,Activity,MV4-11 [24],Active
CC(=O)Oc1ccc(CCl)cc1,IC50,MV4-11 [15],1.13 µM
COc1cc(/C=C/C(=O)N2CCC=CC2=O)cc(OC)c1OCCCCCCC(=O)NO,inhibition,[25],32%
same,Activity,MV4-11 [26],Active
